Laboratory results from ChEMBL document CHEMBL1133896, “Structure-activity study and analgesic efficacy of amino acid derivatives as N-type calcium channel blockers” (Bioorg Med Chem Lett, 2001).

Key:
[1] = In vitro inhibition against L-type calcium influx in mouse pituitary tumor derived cells (AtT-20); type: functional; details: AtT20
[2] = target: T1, Voltage-dependent N-type calcium channel subunit alpha-1B (Homo sapiens, UniProt Q00975); experiment: In vitro inhibition against N-type calcium influx in IMR-32 cells; type: functional, cell-based
Target sequence in this assay (Q00975 whole entry): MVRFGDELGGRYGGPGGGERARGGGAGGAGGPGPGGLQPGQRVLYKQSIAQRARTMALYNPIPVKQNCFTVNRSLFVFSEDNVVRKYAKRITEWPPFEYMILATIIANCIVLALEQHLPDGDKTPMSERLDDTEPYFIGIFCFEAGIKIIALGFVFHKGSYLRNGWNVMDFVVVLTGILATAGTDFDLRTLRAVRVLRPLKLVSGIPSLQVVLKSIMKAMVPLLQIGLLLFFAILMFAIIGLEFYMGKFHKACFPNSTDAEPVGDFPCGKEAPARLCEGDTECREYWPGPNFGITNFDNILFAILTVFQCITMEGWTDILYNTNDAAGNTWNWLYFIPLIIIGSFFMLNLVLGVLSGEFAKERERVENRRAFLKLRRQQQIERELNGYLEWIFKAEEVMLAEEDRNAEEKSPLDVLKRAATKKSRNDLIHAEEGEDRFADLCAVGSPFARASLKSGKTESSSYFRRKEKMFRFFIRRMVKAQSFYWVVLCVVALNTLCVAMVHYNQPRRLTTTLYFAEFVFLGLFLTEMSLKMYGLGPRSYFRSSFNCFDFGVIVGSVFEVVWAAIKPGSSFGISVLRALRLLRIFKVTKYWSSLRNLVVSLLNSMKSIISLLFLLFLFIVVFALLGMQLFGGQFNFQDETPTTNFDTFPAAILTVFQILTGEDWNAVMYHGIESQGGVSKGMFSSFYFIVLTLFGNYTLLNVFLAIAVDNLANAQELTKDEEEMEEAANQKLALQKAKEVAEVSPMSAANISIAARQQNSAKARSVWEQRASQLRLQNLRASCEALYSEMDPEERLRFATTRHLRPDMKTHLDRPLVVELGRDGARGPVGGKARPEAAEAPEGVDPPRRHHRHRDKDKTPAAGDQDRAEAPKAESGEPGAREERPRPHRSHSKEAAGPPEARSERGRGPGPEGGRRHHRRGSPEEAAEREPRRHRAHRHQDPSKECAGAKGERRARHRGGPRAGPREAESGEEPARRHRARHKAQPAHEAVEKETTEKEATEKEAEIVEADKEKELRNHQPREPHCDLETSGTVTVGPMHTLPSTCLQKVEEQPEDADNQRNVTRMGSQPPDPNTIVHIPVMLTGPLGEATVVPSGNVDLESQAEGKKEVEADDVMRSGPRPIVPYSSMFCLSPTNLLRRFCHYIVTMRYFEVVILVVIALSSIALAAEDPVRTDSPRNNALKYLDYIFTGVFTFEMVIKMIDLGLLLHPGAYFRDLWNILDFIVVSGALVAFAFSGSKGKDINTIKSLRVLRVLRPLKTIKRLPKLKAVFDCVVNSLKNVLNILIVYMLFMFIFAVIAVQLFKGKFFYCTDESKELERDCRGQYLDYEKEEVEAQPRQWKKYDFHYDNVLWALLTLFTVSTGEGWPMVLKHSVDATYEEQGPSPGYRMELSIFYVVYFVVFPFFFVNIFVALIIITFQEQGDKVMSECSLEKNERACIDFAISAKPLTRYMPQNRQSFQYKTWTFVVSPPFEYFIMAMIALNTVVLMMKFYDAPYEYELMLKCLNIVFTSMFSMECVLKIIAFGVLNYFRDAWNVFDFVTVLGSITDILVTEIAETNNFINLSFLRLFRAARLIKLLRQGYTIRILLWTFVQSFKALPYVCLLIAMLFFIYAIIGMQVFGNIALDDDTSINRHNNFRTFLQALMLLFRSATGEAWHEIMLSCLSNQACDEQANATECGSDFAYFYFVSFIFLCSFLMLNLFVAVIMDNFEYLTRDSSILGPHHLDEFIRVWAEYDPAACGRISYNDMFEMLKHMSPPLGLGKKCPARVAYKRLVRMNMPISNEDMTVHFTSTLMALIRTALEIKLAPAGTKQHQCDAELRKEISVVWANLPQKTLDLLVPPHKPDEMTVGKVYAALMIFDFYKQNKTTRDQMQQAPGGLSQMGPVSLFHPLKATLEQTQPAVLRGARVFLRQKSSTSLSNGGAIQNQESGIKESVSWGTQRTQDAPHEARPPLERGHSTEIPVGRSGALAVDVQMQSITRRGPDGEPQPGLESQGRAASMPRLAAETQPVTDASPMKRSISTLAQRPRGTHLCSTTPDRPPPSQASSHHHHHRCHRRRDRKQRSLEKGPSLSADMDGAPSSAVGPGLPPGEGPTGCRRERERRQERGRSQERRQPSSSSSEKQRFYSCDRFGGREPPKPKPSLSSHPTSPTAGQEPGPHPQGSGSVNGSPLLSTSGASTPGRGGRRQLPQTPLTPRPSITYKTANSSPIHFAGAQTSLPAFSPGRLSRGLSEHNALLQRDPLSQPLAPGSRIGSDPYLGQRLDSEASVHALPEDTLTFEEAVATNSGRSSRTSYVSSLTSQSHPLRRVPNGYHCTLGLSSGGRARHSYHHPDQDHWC

[3] = Selectivity ratio between the L-type to N-type calcium influx; type: functional
Rattus norvegicus [4] = experiment: In vivo analgesic efficacy in the rat formalin induced pain model at 3 nmol/rat intrathecal dose; type: functional
Method in brief: (§1)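 Rat formalin test. The read-out was paw flinching during the persistent nociceptive phase, expressed as % inhibition, n=3. Blood pressure and neurological behavior were also observed.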

[5] = target: T1, Voltage-dependent N-type calcium channel subunit alpha-1B; experiment: In vitro inhibition of N-type calcium channel current in IMR-32 cells at 10 uM; type: functional
Target sequence in this assay (Q00975 whole entry, looked up): as the sequence (Q00975 whole entry) above

Rattus norvegicus [6] = experiment: In vivo analgesic efficacy in rat formalin induced pain model at 100 mg/kg peroral dose; type: functional; details: route oral; method in brief: as §1

Structure (SMILES) | IC50 [1] | IC50 [2] | Selectivity ratio [3] | Inhibition (Rattus norvegicus [4]) | inhibition [5] | inhibition in vivo at 100 mg/kg (Rattus norvegicus [6])
COc1ccc(COC(=O)[C@H](COC(=O)C2CCCCC2)NC(=O)OC(C)(C)C)cc1 | 10 µM | 1.6 µM | 6.3 |  |  | 
COc1ccc(COC(=O)[C@H](CC(=O)OC2CCCCC2)NC(=O)OC(C)(C)C)cc1 | 16 µM | 2.3 µM | 7 |  |  | 
COC(=O)C[C@H](NC(=O)OC(C)(C)C)C(=O)OCc1ccc(OC)cc1 | 14 µM | 26 µM | 0.5 |  |  | 
CC(C)(C)OC(=O)N[C@@H](CC(=O)OC1CCCC1)C(=O)OCc1ccc(Cl)cc1 | 16 µM | 3.3 µM | 4.8 |  |  | 
COc1ccc(CNC(=O)[C@H](COCC2CCCCC2)NC(=O)OC(C)(C)C)cc1 | 3.8 µM | 0.95 µM | 4 | 35% | 38% | 
COc1ccccc1COC(=O)[C@H](CC(=O)OC1CCCC1)NC(=O)OC(C)(C)C | 15 µM | 5.4 µM | 2.8 |  |  | 
COc1ccc(COC(=O)[C@@H](CC(=O)OC2CCCC2)NC(=O)OC(C)(C)C)cc1 | 2.9 µM | 2 µM | 1.5 |  |  | 
COc1ccc(CNC(=O)[C@H](CSCC2CCCC2)NC(=O)OC(C)(C)C)cc1 | 3.9 µM | 0.63 µM | 6.2 | 47% | 45% | 43%
COc1ccc(COC(=O)[C@H](CC(=O)OC2CCCCCC2)NC(=O)OC(C)(C)C)cc1 | 12 µM | 2.6 µM | 4.6 |  |  | 
COc1ccc(COC(=O)[C@H](CC(=O)OC2CCC2)NC(=O)OC(C)(C)C)cc1 | 28 µM | 15 µM | 1.9 |  |  | 
COc1ccc(CNC(=O)[C@H](CCOC2CCCCC2)NC(=O)OC(C)(C)C)cc1 | 13 µM | 4 µM | 3.3 |  |  | 
CC(C)(C)OC(=O)N[C@@H](CC(=O)OC1CCCC1)C(=O)OCc1ccc(Br)cc1 | 5.3 µM | 3.4 µM | 1.6 |  |  | 
COc1ccc(COC(=O)[C@H](CC(=O)OC2CCCC2)NC(=O)OC(C)(C)C)cc1 | 15 µM | 3.4 µM | 4.4 | 31% | 34% | 
COc1ccc(CNC(=O)[C@H](CSCC2CCCCC2)NC(=O)OC(C)(C)C)cc1 | 1.7 µM | 0.61 µM | 2.8 | 36% | 66% | 
COc1ccc(COC(=O)[C@H](COCC2CCCCC2)NC(=O)OC(C)(C)C)cc1 | 8.4 µM | 1.2 µM | 7 |  |  | 
COc1ccc(CN(C)C(=O)[C@H](COCC2CCCCC2)NC(=O)OC(C)(C)C)cc1 | 1.4 µM | 1.8 µM | 0.8 |  |  | 
COc1cccc(COC(=O)[C@H](CC(=O)OC2CCCC2)NC(=O)OC(C)(C)C)c1 | 12 µM | 3.8 µM | 3.2 |  |  | 
